Measurements from PubChem BioAssay.
Calls of active or inactive are those of the source.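 Rule for the calls, unless noted: active = inhibition at or above 50% at 10 µM; inactive = inhibition below 50%.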

Assays:
[1] = inhibitors of TNFa-induced NFkB p65 translocation, primary screen, imaging, HUVEC, MLSMR starter and 10KST1 sets (AID 438;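 active = inhibition above 20% together with a positive visual image hit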;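 note: compound added about 3h40 before a 20 min TNFalpha stimulation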;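 for inhibition: signal is the nuclear over cytoplasmic p65 intensity ratio per well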); conditions: HUVEC TNFa-induced p65 nuclear translocation; cell count: measured here: nuclei count (cytotoxicity indicator), at 2.08 µM; inhibition: at 2 µM, stronger effect = higher value, 0% TNFa-plus-vehicle, 100% no-TNFa wells
[2] = reduction of polyQ htt aggregates in cells – imaging, exon1htt(103Q)mCFP cells, high-content imaging, primary screen (AID 483;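 active = visual image review flags a hit and inhibition of aggregation exceeds 20%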;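 note: compound exposure lasted 3 days before fixation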;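 for nuclei count: percent of the per-plate median nuclei count of sample wells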); conditions: exon1htt(103Q)mCFP cell line, aggregate imaging, at 2 µM; inhibition of aggregation: stronger effect = higher value; nuclei count: measured here: cell count, toxicity
[3] = endothelial E-selectin expression blockers – imaging, HUVEC, immunofluorescence, MLSMR starter and 10KST1 sets, primary screen (AID 487;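 active = visually confirmed hit in the image check and inhibition above 20%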;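 for inhibition: signal is fraction of cell area covered by stained E-selectin grains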;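 for nuclei count: 100% = median nuclei count of all wells on the same plate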); conditions: HUVEC TNFalpha-induced E-selectin immunofluorescence imaging, at 2 µM; inhibition: stronger effect = higher value; nuclei count: measured here: cell number, toxicity
[4] = target: Voltage-gated potassium channel subunit beta-2 (Rattus norvegicus) (UniProt P62483); assay: inhibitors of rat Kvbeta2 reductase activity – biochemical, NADPH fluorescence, primary screen (AID 622;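 active = fluorescence slope higher than the sample average by over 3 SD, cut at about -0.22 in these data, passing the limit was not always enough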;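 note: slope of raw intensity against log time taken from 70 to 1610 s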); conditions: recombinant KvBeta, 4-cyanobenzaldehyde reduction, at 10 µM, stronger effect = higher value
[5] = target: Voltage-gated potassium channel subunit beta-2 (Rattus norvegicus) (UniProt P62483); assay: enhancers of rat Kvbeta2 NADPH turnover – biochemical, NADPH fluorescence, primary screen (AID 623;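 active = NADPH fluorescence slope more negative than the mean of all samples by about 3 SD, 99.7% confidence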;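 note: fluorescence intensity change per second fitted from 20 to 320 s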); conditions: Recombinant KvBeta, NADPH fluorescence decrease slope, 10 min; at 10 µM; stronger effect = lower value
[6] = target: Muscarinic acetylcholine receptor M4 (Homo sapiens) (UniProt P08173); assay: M4-linked GIRK flux change, two-sided – cell-based, HEK293 M4/GIRK, thallium flux, BTC-AM, M4 allosteric agonist project, primary screen (AID 625;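 active = fluorescence slope after compound addition differing from the mean of all tested samples at 99.7% confidence, mostly higher but some lower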;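 note: thallium influx through GIRK channels coupled to M4 in HEK293 cells with BTC-AM dye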); conditions: at 10 µM, actives lie on both sides
Procedure, shortened: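 Material: M4/GIRK1/GIRK2 stable HEK293 cell line. Medium: pH 7.3 thallium assay buffer. Dosing: single compound concentration, 10 µM final. Schedule: 1 h dye loading, 2 min kinetic read. Measured by: kinetic fluorescence with BTC-AM dye. Read-out: post-addition slope, 15–24 s, of baseline-normalized fluorescence. Benchmarks: carbachol and DMSO controls.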

[7] = blockers of RIG-like receptor reporter activation – cell-based, Sendai virus stimulus, luciferase, 10K MLSCN set, TLR/RLR signaling modifier project, primary screen (AID 602276); conditions: HEK293 RL24 IRF3 luciferase reporter, at 10 µM, stronger effect = higher value;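 note: firefly luciferase from ISG56 promoter only with Renilla not read in this screen; 0% = Sendai virus plus DMSO and 100% = medium plus DMSO without virus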
[8] = TLR3 IRF3 reporter activation blockers – cell-based, poly I:C stimulus, luciferase, 10K MLSCN set, primary screen (AID 602277;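 active = inhibition of the reporter signal at or above 50%; inactive = inhibition below 50%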); conditions: HEK293-TLR3 RL24 IRF3 luciferase reporter, at 10 µM, stronger effect = higher value

Voltage-gated potassium channel subunit beta-2 (Rattus norvegicus), sequence (P62483 whole entry, looked up): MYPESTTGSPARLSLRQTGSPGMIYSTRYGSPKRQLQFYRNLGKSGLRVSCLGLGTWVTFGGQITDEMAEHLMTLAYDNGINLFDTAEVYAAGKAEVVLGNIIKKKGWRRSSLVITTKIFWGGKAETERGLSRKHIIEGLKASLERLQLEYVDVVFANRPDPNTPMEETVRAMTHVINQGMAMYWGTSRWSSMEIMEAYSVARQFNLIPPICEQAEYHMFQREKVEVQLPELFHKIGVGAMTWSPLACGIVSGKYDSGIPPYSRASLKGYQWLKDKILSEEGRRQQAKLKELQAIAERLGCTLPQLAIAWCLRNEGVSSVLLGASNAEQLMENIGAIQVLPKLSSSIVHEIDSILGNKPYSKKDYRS
Muscarinic acetylcholine receptor M4 (Homo sapiens), sequence (P08173 whole entry, looked up): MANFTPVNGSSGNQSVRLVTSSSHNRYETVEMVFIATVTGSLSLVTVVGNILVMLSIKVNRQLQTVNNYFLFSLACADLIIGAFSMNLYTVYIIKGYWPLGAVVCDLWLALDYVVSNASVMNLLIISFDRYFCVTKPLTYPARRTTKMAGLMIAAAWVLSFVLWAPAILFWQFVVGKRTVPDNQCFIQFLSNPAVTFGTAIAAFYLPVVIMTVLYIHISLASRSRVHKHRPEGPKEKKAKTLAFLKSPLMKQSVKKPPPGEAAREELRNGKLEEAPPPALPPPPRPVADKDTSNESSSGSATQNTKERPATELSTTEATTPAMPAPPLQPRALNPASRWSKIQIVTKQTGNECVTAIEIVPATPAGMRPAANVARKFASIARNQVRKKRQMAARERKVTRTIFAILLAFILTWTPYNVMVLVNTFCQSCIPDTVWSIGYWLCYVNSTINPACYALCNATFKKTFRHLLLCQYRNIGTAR

SMILES | cell count [1] | inhibition [1] | inhibition of aggregation [2] | nuclei count [2] | inhibition [3] | nuclei count [3] | fluorescence slope [4] | NADPH fluorescence slope [5] | fluorescence slope [6] | inhibition [7] | inhibition [8]
CCOCCCNC(=O)c1c[nH]c2ccc(S(=O)(=O)Nc3cccc(OC)c3)cc2c1=O | 337 | -3.1% (inactive) | -12.3% (inactive) | 99.2% | -85.4% (inactive) | 105% | -0.599 (inactive) | -3.6e-05 (inactive) | 0.00605 (inactive) | 0.375% (inactive) | 0.559% (inactive)
CC(C)(C)C(=O)Cn1c(=N)n(Cc2ccccc2)c2ccccc21 | 394 | 6.1% (inactive) | 8.9% (inactive) | 99.1% | 20.9% (inactive) | 96% | -0.409 (inactive) | 4.3e-05 (inactive) | 0.00407 (inactive) | 20% (inactive) | 17.2% (inactive)
O=S(=O)(c1ccc2c(c1)nc1n2CCC1)N1CCOCC1 | 519 | -1.9% (inactive) | -0.2% (inactive) | 96.3% | -18.9% (inactive) | 107% | -0.423 (inactive) | 2.5e-05 (inactive) | 0.00774 (inactive) | -4.44% (inactive) | 13.8% (inactive)
O=C(Cc1nn[nH]n1)NCCC1=CCCCC1 | 402 | 1.7% (inactive) | 2.5% (inactive) | 99.7% | -1.4% (inactive) | 113% | -0.567 (inactive) | -8.7e-06 (inactive) | 0.00606 (inactive) | 5.61% (inactive) | 18% (inactive)
O=C(Nc1ccc(CN2CCOCC2)cc1)c1cc2ccccc2oc1=O | 426 | 3.6% (inactive) | -12.6% (inactive) | 118% | -218% (inactive) | 146% | -0.53 (inactive) | -7.9e-05 (inactive) | 0.00463 (inactive) | 0.662% (inactive) | 29.5% (inactive)
CCSc1nc(O)c(CC)c(=O)n1C(C)CC (centres undefined) | 304 | 2.1% (inactive) | -3.7% (inactive) | 112% | -56.3% (inactive) | 111% | -0.556 (inactive) | -3.6e-05 (inactive) | 0.00478 (inactive) | -0.896% (inactive) | 4.86% (inactive)
O=C1CC(c2ccc(S(=O)(=O)N3CCN(c4ccccc4)CC3)cc2)CN1 (centres undefined) | 426 | 0.3% (inactive) | 7.2% (inactive) | 102% | 75.6% (active) | 44.2% | -0.289 (inactive) | -4.6e-05 (inactive) | 0.00584 (inactive) | 5.45% (inactive) | 14.5% (inactive)
COc1ccc(OC)c(NC(=O)CSc2ncccc2C(=O)O)c1 | 409 | 0% (inactive) | -10.4% (inactive) | 7.1% | -120% (inactive) | 125% | -0.495 (inactive) | -0.000268 (inactive) | 0.00462 (inactive) | -1.78% (inactive) | 9.5% (inactive)
CCOC(=O)c1sc(NS(=O)(=O)c2ccc(NC(C)=O)cc2)nc1C | 701 | -3.5% (inactive) | -10.1% (inactive) | 99.8% | 1% (inactive) | 94.9% | -0.448 (inactive) | 1.6e-05 (inactive) | 0.00462 (inactive) | 11.5% (inactive) | 19.8% (inactive)
CCc1cc2c(=O)c(-c3ccc4c(c3)OCCO4)coc2cc1OC(=O)c1ccco1 | 637 | -5.2% (inactive) | 4.7% (inactive) | 92.8% | -184% (inactive) | 105% | -0.554 (inactive) | -4.2e-05 (inactive) | 0.00495 (inactive) | -45.7% (inactive) | -122% (inactive)
FC(F)(F)c1nnc2ccc(NCn3nnc4ccccc43)nn12 | 562 | -27.6% (inactive) | 18.9% (inactive) | 85.2% | 16.1% (inactive) | 94.1% | -0.434 (inactive) | 3.1e-05 (inactive) | 0.00533 (inactive) | 12.7% (inactive) | 3.14% (inactive)
CN1CC=C2C(C#N)=C(N)C(C#N)(C#N)C(c3cccc(Cl)c3Cl)C2C1 (centres undefined) | 566 | -8.5% (inactive) | -7.2% (inactive) | 110% | -13.9% (inactive) | 99.2% | -0.399 (inactive) | -0.000109 (inactive) | 0.00362 (inactive) | 8.89% (inactive) | 9.8% (inactive)
COc1cc(C2C(C(=O)c3ccc(C)o3)=C(O)C(=O)N2c2cc(C)on2)cc(Br)c1O (centres undefined) | 724 | -16.4% (inactive) | -2.8% (inactive) | 109% | -127% (inactive) | 118% | -0.518 (inactive) | -3e-05 (inactive) | 0.00505 (inactive) | 13.3% (inactive) | 19.1% (inactive)
COc1ccc2c(c1)CCc1c(C(=O)NCc3cccnc3)noc1-2 | 358 | 5.4% (inactive) | -6.5% (inactive) | 103% | -85.6% (inactive) | 89.1% | -0.462 (inactive) | -0.000203 (inactive) | 0.00462 (inactive) | -37.2% (inactive) | -67.9% (inactive)
COc1cc(C2=NOC(C(=O)NCc3ccc(F)cc3)C2)cc(OC)c1OC (centres undefined) | 774 | 13.6% (inactive) | -195% (inactive) | 2.2% | -308% (inactive) | 103% | -0.462 (inactive) | 4.9e-05 (inactive) | 0.00672 (inactive) | 36.9% (inactive) | 85.8% (active)
CCOc1ccc(Cl)cc1S(=O)(=O)N1CCCC1 | 208 | 1.4% (inactive) | 0.2% (inactive) | 101% | -46.5% (inactive) | 122% | -0.453 (inactive) | 2.4e-05 (inactive) | 0.00537 (inactive) | 17% (inactive) | 15.8% (inactive)
Cc1[nH]c(=O)[nH]c(=O)c1S(=O)(=O)N(C)Cc1ccccc1 | 433 | 1.1% (inactive) | -2.7% (inactive) | 110% | -90.2% (inactive) | 110% | -0.491 (inactive) | 3.7e-05 (inactive) | 0.00478 (inactive) | 3.97% (inactive) | 13.8% (inactive)
CS(=O)(=O)N(CC(=O)NC1CC1)c1cccc(F)c1 | 387 | -2.3% (inactive) | 0.3% (inactive) | 113% | -44.3% (inactive) | 113% | -0.555 (inactive) | -5e-05 (inactive) | 0.00595 (inactive) | 8.69% (inactive) | 14.7% (inactive)
COc1ccc(-c2noc(C3CCCN(C(=O)CCc4ccccc4)C3)n2)cc1 (centres undefined) | 383 | -3.5% (inactive) | 18.4% (inactive) | 101% | -83.2% (inactive) | 57.8% | -0.454 (inactive) | -5e-06 (inactive) | 0.00551 (inactive) | 12.3% (inactive) | 1.57% (inactive)
